Data as given in ChEMBL document CHEMBL4138165, “Design, synthesis and biological evaluation of new β-carboline-bisindole compounds as DNA binding, photocleavage agents and topoisomerase I inhibitors” (Eur J Med Chem, 2018).
Active and inactive are the calls of the source. The rule behind the calls is not given here.

What was measured:
MCF7 = assay: Antiproliferative activity against human MCF7 cells after 48 hrs by MTT assay; format: functional, cell-based; settings: MCF7, 48 h
DU-145 [1] = assay: Cell cycle arrest in human DU145 cells assessed as accumulation at sub-G1 phase at 2 uM after 48 hrs by FACS analysis (reference value: 7.71%); format: functional
Calf thymus DNA [2] = assay: Binding affinity to calf thymus double stranded DNA at 15 uM by ostwald viscometer; format: nucleic-acid assay; settings: Bos taurus
Calf thymus DNA [3] = assay: Binding affinity to calf thymus double stranded DNA at 25 uM by UV-vis spectroscopic method; format: nucleic-acid assay; settings: Bos taurus
Calf thymus DNA [4] = assay: Binding affinity to calf thymus double stranded DNA at 10 uM by spectrofluorimetric method; format: nucleic-acid assay; settings: Bos taurus
DU-145 [5] = assay: Cell cycle arrest in human DU145 cells assessed as accumulation at G2/M phase at 2 uM after 48 hrs by FACS analysis (reference value: 21.07%); format: functional
DU-145 [6] = assay: Cell cycle arrest in human DU145 cells assessed as accumulation at G0/G1 phase at 1 uM after 48 hrs by FACS analysis (reference value: 53.60%); format: functional
DU-145 [7] = assay: Cell cycle arrest in human DU145 cells assessed as accumulation at S phase at 2 uM after 48 hrs by FACS analysis (reference value: 16.22%); format: functional
DU-145 [8] = assay: Induction of apoptosis in human DU145 cells assessed as early apoptotic cells at 1 uM after 48 hrs by annexin-V/FITC/propidium iodide staining-based FACS analysis (reference value: 3.61%); format: functional
DU-145 [9] = assay: Induction of apoptosis in human DU145 cells assessed as viable cells at 1 uM after 48 hrs by annexin-V/FITC/propidium iodide staining-based FACS analysis (reference value: 91.44%); format: functional; settings: DU-145, 48 h, read-out: Activity
DU-145 [10] = assay: Induction of apoptosis in human DU145 cells assessed as necrotic cells at 2 uM after 48 hrs by annexin-V/FITC/propidium iodide staining-based FACS analysis (reference value: 0.49%); format: functional
DU-145 [11] = assay: Induction of apoptosis in human DU145 cells assessed as late apoptotic cells at 1 uM after 48 hrs by annexin-V/FITC/propidium iodide staining-based FACS analysis (reference value: 4.46%); format: functional
DNA [12] = assay: Induction of Escherichia coli pBR322 DNA cleavage at 20 uM incubated in presence of UV-light for 1 hr by agarose gel electrophoresis; format: nucleic-acid assay
In short: (§1)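 pBR322 plasmid DNA was incubated with 20 µM ligand, either in the dark or under UV-light irradiation for 1 h. Products were separated by gel electrophoresis. Irradiated DNA solution alone served as the control.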

DU-145 [13] = assay: Induction of apoptosis in human DU145 cells assessed as late apoptotic cells at 2 uM after 48 hrs by annexin-V/FITC/propidium iodide staining-based FACS analysis (reference value: 4.46%); format: functional
A549 = assay: Antiproliferative activity against human A549 cells after 48 hrs by MTT assay; format: functional, cell-based; settings: A549, 48 h
DU-145 [14] = assay: Cell cycle arrest in human DU145 cells assessed as accumulation at sub-G1 phase at 1 uM after 48 hrs by FACS analysis (reference value: 7.71%); format: functional
DU-145 [15] = assay: Induction of apoptosis in human DU145 cells assessed as viable cells at 2 uM after 48 hrs by annexin-V/FITC/propidium iodide staining-based FACS analysis (reference value: 91.44%); format: functional; settings: DU-145, 48 h, read-out: Activity
DU-145 [16] = assay: Antiproliferative activity against human DU145 cells after 48 hrs by MTT assay; format: functional, cell-based; settings: DU-145, 48 h
NIH3T3 = assay: Antiproliferative activity against mouse NIH/3T3 cells after 48 hrs by MTT assay; format: functional, cell-based; settings: NIH3T3, 48 h
HeLa = assay: Antiproliferative activity against human HeLa cells after 48 hrs by MTT assay; format: functional, cell-based
Calf thymus DNA [17] = assay: Binding affinity to calf thymus double stranded DNA at 20 uM by CD spectroscopic method; format: nucleic-acid assay; settings: Bos taurus
DNA [18] = assay: Induction of Escherichia coli pBR322 DNA cleavage at 20 uM incubated in dark condition by agarose gel electrophoresis; format: nucleic-acid assay; in short: as §1
DU-145 [19] = assay: Cell cycle arrest in human DU145 cells assessed as accumulation at G2/M phase at 1 uM after 48 hrs by FACS analysis (reference value: 21.07%); format: functional
DU-145 [20] = assay: Cell cycle arrest in human DU145 cells assessed as accumulation at S phase at 1 uM after 48 hrs by FACS analysis (reference value: 16.22%); format: functional
[21] = target: T1, Topoisomerase I (Bos taurus) (UniProt Q2HPH0); assay: Inhibition of calf thymus DNA topoisomerase 1 at 20 uM using pBR322 DNA as substrate after 30 mins by agarose gel electrophoresis method
T1 sequence (whole entry): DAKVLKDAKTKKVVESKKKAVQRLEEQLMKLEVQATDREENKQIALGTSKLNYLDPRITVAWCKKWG

DU-145 [22] = assay: Induction of apoptosis in human DU145 cells assessed as necrotic cells at 1 uM after 48 hrs by annexin-V/FITC/propidium iodide staining-based FACS analysis (reference value: 0.49%); format: functional
Calf thymus DNA [23] = assay: Binding affinity to calf thymus double stranded DNA assessed as hypochromicity at 10 uM by […] method; format: nucleic-acid assay; settings: Bos taurus
DU-145 [24] = assay: Induction of apoptosis in human DU145 cells assessed as early apoptotic cells at 2 uM after 48 hrs by annexin-V/FITC/propidium iodide staining-based FACS analysis (reference value: 3.61%); format: functional
DU-145 [25] = assay: Cell cycle arrest in human DU145 cells assessed as accumulation at G0/G1 phase at 2 uM after 48 hrs by FACS analysis (reference value: 53.60%); format: functional

Compound	IC50 (MCF7) [µM]	Activity (DU-145 [1]) [%]	Activity (Calf thymus DNA [2])	Activity (Calf thymus DNA [3])	Activity (Calf thymus DNA [4])	Activity (DU-145 [5]) [%]	Activity (DU-145 [6]) [%]	Activity (DU-145 [7]) [%]	Activity (DU-145 [8]) [%]	viability at 1 µM (DU-145 [9]) [%]	Activity (DU-145 [10]) [%]	Activity (DU-145 [11]) [%]	Activity (DNA [12])	Activity (DU-145 [13]) [%]	IC50 (A549) [nM]	Activity (DU-145 [14]) [%]	viability at 2 µM (DU-145 [15]) [%]	IC50 (DU-145 [16]) [nM]	IC50 (NIH3T3) [µM]	IC50 (HeLa) [nM]	also measured
Cc1ccc(-c2nc(C(c3c[nH]c4ccc(Br)cc34)c3c[nH]c4ccc(Br)cc34)cc3c2[nH]c2ccccc23)cc1	5.85	6.05	Active	Active	Active	57.12	54.58	19.52	6.43	87	0.47	6.43	Active	3.12	2510	5.57	63.6	1860	125	2540	Activity (Calf thymus DNA [17]): Active; Activity (DNA [18]): Not Active; Activity (DU-145 [19]): 22.04%; Activity (DU-145 [20]): 16.37%; inhibition [21]: Active; Activity (DU-145 [22]): 0.12%; Activity (Calf thymus DNA [23]): 10 to 12%; Activity (DU-145 [24]): 32.76%; Activity (DU-145 [25]): 15.92%
Fc1ccc(-c2nc(C(c3c[nH]c4ccccc34)c3c[nH]c4ccccc34)cc3c2[nH]c2ccccc23)cc1	8.5	4.93	Active	Active	Active	62.86	15.15	17.41	8.49	84.7	1.14	6.55	Active	5.06	2040	6.91	55.5	1800	140	3250	Activity (Calf thymus DNA [17]): Active; Activity (DNA [18]): Not Active; Activity (DU-145 [19]): 57.46%; Activity (DU-145 [20]): 19.16%; inhibition [21]: Active; Activity (DU-145 [22]): 0.23%; Activity (Calf thymus DNA [23]): 10 to 12%; Activity (DU-145 [24]): 38.28%; Activity (DU-145 [25]): 13.58%
